Series [1] addresses T1, Alpha-1B adrenergic receptor (Homo sapiens, UniProt P35368).
T1 sequence (P35368 whole entry): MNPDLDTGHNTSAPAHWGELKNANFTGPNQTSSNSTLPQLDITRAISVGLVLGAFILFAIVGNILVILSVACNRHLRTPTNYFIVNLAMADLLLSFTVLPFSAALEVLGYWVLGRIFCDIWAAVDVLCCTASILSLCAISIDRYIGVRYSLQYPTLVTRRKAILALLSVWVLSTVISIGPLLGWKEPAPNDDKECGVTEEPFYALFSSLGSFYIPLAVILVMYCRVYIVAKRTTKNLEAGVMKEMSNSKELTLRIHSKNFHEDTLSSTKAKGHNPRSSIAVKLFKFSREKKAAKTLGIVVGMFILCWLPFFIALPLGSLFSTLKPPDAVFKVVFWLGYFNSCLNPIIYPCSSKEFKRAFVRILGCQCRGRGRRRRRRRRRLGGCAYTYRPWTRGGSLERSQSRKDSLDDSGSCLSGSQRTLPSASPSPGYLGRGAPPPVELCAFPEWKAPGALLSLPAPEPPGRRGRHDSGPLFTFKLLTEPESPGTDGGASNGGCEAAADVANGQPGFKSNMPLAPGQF
Briefly: Displacement of [3H]prazosin from human alpha1B-adrenoceptor expressed in CHO cell membranes measured after 30 mins. An outline of the steps: (§1)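 Membranes (30 µg protein) from stably transfected CHO cells, each expressing one human α1 subtype, incubated 30 min at 25 °C in 50 mM Tris-HCl pH 7.4 with 0.1-0.4 nM [3H]prazosin and competitor 1 pM-10 µM. Nonspecific binding defined with 10 µM phentolamine. Filtration over PEI-treated filters. Ki from IC50 via Cheng-Prusoff; 2-3 experiments in triplicate.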

In series [2] the target is T2, Alpha-1D adrenergic receptor (Rattus norvegicus) (UniProt P23944).
T2 sequence (whole entry): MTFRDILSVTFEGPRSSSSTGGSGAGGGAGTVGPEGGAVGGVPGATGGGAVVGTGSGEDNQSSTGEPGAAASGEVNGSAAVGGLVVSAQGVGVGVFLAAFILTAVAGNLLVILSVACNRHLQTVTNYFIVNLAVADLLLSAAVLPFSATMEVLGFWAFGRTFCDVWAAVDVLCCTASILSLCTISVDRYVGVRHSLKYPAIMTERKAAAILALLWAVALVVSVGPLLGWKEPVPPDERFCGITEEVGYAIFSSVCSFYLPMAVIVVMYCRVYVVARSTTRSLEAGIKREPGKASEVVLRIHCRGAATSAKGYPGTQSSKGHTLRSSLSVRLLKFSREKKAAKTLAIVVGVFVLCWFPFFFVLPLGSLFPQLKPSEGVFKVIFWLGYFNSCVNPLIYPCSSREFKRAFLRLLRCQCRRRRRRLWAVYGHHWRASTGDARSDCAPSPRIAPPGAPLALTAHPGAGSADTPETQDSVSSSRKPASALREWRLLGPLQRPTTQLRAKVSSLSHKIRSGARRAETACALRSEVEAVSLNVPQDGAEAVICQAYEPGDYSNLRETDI
Briefly: Antagonist activity at alpha1D-adrenoceptor in Wistar rat thoracic aorta assessed as inhibition of (-)-NE-induced contractions preincubated for 60 mins before (-)-NE challenge measured after 1 hr in presence of normetanephrine hydrochloride and (+/-)-propranolol hydrochloride. The essentials:
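Male Wistar rat thoracic aorta strips, endothelium rubbed off and checked by loss of 100 µM acetylcholine relaxation after 1 µM (-)-NE contraction. Krebs solution, 1 g tension, at least 2 h equilibration. Isometric cumulative (-)-NE curves at 1 h intervals; third used as control, fourth after 60 min antagonist. pKB from the ED50 dose ratio. Mean ± SE, 4-5 experiments.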

Series [3] deals with T3, Alpha-1D adrenergic receptor (Homo sapiens, UniProt P25100).
T3 sequence (P25100 whole entry): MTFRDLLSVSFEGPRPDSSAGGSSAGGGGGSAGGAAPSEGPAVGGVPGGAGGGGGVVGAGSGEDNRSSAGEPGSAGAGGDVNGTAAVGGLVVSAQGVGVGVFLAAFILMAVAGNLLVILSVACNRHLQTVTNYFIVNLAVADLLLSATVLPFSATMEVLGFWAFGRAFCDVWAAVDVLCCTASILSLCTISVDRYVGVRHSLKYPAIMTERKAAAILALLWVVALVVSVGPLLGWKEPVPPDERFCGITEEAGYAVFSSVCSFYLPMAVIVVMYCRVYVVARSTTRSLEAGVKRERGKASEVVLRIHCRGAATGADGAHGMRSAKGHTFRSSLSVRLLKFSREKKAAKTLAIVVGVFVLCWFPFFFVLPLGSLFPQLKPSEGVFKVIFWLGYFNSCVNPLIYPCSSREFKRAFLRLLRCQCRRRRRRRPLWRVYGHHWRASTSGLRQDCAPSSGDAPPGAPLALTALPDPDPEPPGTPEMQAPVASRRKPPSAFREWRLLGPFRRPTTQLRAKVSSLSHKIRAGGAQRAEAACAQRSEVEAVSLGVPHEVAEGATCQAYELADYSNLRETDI
Briefly: Displacement of [3H]prazosin from human alpha1D-adrenoceptor expressed in CHO cell membranes measured after 30 mins. An outline of the steps: as §1
Background: In a radioligand displacement assay an active substance lowers the binding of a labelled ligand.

The target in series [4] is T4, Alpha-1A adrenergic receptor (Rattus norvegicus) (UniProt P43140).
T4 sequence (whole entry): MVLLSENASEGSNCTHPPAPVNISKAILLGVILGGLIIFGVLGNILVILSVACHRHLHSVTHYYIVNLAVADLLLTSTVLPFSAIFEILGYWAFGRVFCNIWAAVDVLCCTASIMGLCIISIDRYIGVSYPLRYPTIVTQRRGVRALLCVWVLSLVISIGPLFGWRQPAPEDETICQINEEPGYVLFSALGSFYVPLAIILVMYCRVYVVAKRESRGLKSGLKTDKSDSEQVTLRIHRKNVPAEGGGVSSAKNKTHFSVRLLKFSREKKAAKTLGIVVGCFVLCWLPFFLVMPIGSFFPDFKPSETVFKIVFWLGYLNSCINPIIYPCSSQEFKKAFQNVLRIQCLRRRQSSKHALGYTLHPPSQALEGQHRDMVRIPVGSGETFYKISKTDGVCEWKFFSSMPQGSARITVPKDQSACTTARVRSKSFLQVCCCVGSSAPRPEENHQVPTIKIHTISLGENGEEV
Description: Antagonist activity at alpha1A-adrenoceptor in Wistar rat prostatic vas deference assessed as inhibition of (-)-NE-induced contractions preincubated for 60 mins before (-)-NE challenge measured after 45 mins. An outline of the steps:
(§2)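 Male Wistar rats (275-300 g); prostatic vas deferens segments (2 cm) under 0.35 g tension at 37 °C in Tyrode with cocaine, aerated 5% CO2/95% O2. Tissue primed twice with 10 µM (-)-NE, then a cumulative isotonic (-)-NE curve. Antagonist equilibrated 60 min before a repeat curve. Line 1 gives pKB = log(DR-1) - log[B] at one or two concentrations; line 4 gives pA2 from Schild plot, slope constrained to -1. Mean ± SE, 4-5 experiments.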

In series [5] the target is T5, Alpha-1A adrenergic receptor (Homo sapiens, UniProt P35348).
T5 sequence (P35348 whole entry): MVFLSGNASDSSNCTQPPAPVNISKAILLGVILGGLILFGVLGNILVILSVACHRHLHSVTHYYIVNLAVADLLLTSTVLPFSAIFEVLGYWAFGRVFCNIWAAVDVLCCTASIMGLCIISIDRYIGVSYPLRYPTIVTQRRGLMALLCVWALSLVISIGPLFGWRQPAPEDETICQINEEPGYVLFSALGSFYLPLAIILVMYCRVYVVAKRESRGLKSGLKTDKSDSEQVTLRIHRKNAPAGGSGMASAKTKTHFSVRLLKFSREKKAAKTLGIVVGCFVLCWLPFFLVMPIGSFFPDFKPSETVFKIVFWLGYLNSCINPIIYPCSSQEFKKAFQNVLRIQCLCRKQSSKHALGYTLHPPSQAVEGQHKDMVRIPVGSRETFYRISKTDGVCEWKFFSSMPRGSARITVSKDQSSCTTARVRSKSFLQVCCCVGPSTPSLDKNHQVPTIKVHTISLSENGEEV
Briefly: Displacement of [3H]prazosin from human alpha1A-adrenoceptor expressed in CHO cell membranes measured after 30 mins. The essentials:
as §1

In series [6] the target is T6, Alpha-1B adrenergic receptor (Rattus norvegicus, UniProt P15823).
T6 sequence (P15823 whole entry): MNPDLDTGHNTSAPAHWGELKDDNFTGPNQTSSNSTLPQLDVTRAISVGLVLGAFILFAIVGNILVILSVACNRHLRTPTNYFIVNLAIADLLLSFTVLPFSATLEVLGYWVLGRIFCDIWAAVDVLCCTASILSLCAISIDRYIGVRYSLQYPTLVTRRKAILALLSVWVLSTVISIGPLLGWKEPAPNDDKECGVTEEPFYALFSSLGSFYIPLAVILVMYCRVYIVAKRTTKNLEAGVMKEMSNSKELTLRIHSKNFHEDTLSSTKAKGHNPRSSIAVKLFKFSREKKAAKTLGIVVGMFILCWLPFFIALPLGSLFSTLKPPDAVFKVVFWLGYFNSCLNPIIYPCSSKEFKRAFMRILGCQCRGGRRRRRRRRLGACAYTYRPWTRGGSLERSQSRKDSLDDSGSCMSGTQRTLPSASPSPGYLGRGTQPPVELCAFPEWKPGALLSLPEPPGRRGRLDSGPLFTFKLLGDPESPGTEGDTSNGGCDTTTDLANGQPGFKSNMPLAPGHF
Description: Antagonist activity at alpha1B-adrenoceptor in Wistar rat spleen assessed as inhibition of phenylphrine-induced contractions measured after 30 mins in presence of (+/-)-propranolol hydrochloride. Particulars: 0.5 h. The essentials:
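Male Wistar rat spleen strips in Krebs-type solution at 37 °C with (±)-propranolol 4 µM, under 1 g resting tension, equilibrated 2 h. Cumulative isometric phenylephrine curves at 30 min intervals; first discarded, second used as control, then a curve after 30 min antagonist incubation. pKB = log(DR-1) - log[B] from ED50 ratio. Mean ± SE, 4-5 experiments.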

In series [7] the target is T7, Alpha-1A adrenergic receptor (Rattus norvegicus, UniProt P43140).
T7 sequence (P43140 whole entry): T4 sequence (whole entry)
Description: Competitive antagonist activity at alpha1A-adrenoceptor in Wistar rat prostatic vas deference assessed as inhibition of (-)-NE-induced contractions preincubated for 60 mins before (-)-NE challenge measured after 45 mins by Schild plot analysis. Conditions: read-out: pA2 (converted). The essentials:
as §2

As a reminder, the Ki is a measure of affinity in units of concentration, obtained from inhibition or displacement. As a reminder, the pKb is −log10 of the Kb, conventionally taken in molar units. Consider `COc1ccccc1N1CCN(CCc2ccccc2)CC1`, for which the Ki in series [1] was 91.2 nM; in series [3] it was 16.6 nM; in series [5] it was 31.6 nM. Further, the pKb came out at 8.5 in series [2], 7.76 in series [4] and 7.82 in series [6].

For `CCOc1ccccc1N1CCN(CCc2ccc3c(c2)OCO3)CC1`, the Ki in series [1] was 5.37 nM; in series [3], 1.51 nM; in series [5] it was 1.12 nM. The pKb turned out to be 8.84 in series [2], 9.09 in series [4] and 8.85 in series [6].

Take `CC(C)Oc1ccccc1N1CCN(CCc2ccccc2)CC1`: the values for the Ki in series [1], in series [3] and in series [5] were 77.6 nM, 4.57 nM and 5.01 nM, respectively. Moreover, the negative-log Kb (pKb) in series [2] came out at 8.59; in series [4], 8.29; in series [6], 7.94.

As to `COc1ccc(CCN2CCN(c3ccccc3OC(C)C)CC2)cc1`, the values for the Ki in series [1], in series [3] and in series [5] were 14.8 nM, 3.09 nM and 2.24 nM, respectively.

On to `COc1cccc(CCN2CCN(c3ccccc3OC(C)C)CC2)c1`, for which the inhibitory constant (Ki) in series [1] was 13.8 nM; in series [3] it was 1.32 nM; in series [5], 2.75 nM. The pKb in series [2] was found to be 9.46; in series [4], 8.87; in series [6], 8.92.

Regarding `CCOc1ccccc1N1CCN(CCc2cccc(OC)c2)CC1`, the Ki is 25.1 nM in series [1], 2.57 nM in series [3] and 2.95 nM in series [5]. Further, the results for the pKb in series [2], in series [4] and in series [6] were 8.11, 8.39 and 8.13, respectively.

As to `CCOc1ccccc1N1CCN(CCc2ccc(OC)c(OC)c2)CC1`, the Ki in series [1] is 15.8 nM; in series [3], 0.603 nM; in series [5], 2.09 nM. For the same molecule, the values for the pKb in series [2], in series [4] and in series [6] were 8.79, 9.1 and 8.89, respectively.

With `COc1ccc(CCN2CCN(c3ccccc3OC(C)C)CC2)cc1OC`, the results for the inhibitory constant (Ki) in series [1], in series [3] and in series [5] were 10.5 nM, 1.35 nM and 2 nM, respectively. Further, the pKb in series [2] was 9.12; in series [4], 9.55; in series [6] it was 8.74.

Consider `CC(C)Oc1ccccc1N1CCN(CCc2ccc3c(c2)OCO3)CC1`, for which the results for the inhibitory constant (Ki) in series [1], in series [3] and in series [5] were 12.9 nM, 1.74 nM and 0.389 nM, respectively. Also, the pKb in series [2] is 8.33; in series [4], 8.27; in series [6], 8.03. Moreover, the Kb in series [7] was 4.17 nM.

Take `COc1ccccc1N1CCN(CCc2ccc3c(c2)OCO3)CC1`: the inhibitory constant (Ki) in series [1] was 5.25 nM; in series [3], 1.26 nM; in series [5], 3.47 nM. Moreover, the figures for the pKb in series [2], in series [4] and in series [6] were 8.57, 8.47 and 8.11, respectively.

Turning to `CCOc1ccccc1N1CCN(CCc2ccc(OC)cc2)CC1`, the inhibition constant Ki in series [1] was 10.2 nM; in series [3], 1.35 nM; in series [5], 1.12 nM. For the same molecule, the pKb in series [2] amounted to 8.23; in series [4] it was 8.89; in series [6], 7.91.

The values above are taken from ChEMBL document CHEMBL3867431, “Synthesis and structure-activity relationships of novel arylpiperazines as potent antagonists of α1-adrenoceptor” (Eur J Med Chem, 2016).
